# Screening data as filed in PubChem.
# TbMetRS inhib: Trypanosoma brucei MetRS inhibition | purified T. brucei MetRS, ATP depletion, Kinase-Glo luminescence | inhibition, % at 11.9 µM | hit rate 0.4% among 360,000 | AID 624268;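 active = inhibition above a per-plate cutoff of the control wells' mean inhibition plus 3 SD, cut at about 5.5% in these data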;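 note: 0% = DMSO wells median and 100% = median of wells with control inhibitor compound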
#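 Dosing: 11.9 µM single point; system: parasite MetRS enzyme; technique: luminescence of leftover ATP; times: 15 min enzyme-compound preincubation, 2 h reaction, 10 min detection, 25 °C; replicates: each compound tested once; read-out basis: percent inhibition relative to median high and low control wells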
# CHOP UPR activ: apoptotic UPR (CHOP) activation; CHO-CHOP luciferase reporter, luminescence; percent of tunicamycin response over DMSO baseline; activation, % at 10 µM; hit rate 0.34% among 330,000;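 active = at 10 µM dose, activation of 40% or more, normalized to positive control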;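 note: 100% = tunicamycin at 10 µg/mL and 0% = DMSO alone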
#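 System: CHO-CHOP luciferase reporter cell line; amount: 500 cells/well; buffer or medium: F12 medium containing 10% fetal bovine serum; incubation: 6 h compound exposure at 37 °C after overnight seeding; measured by: luciferase luminescence after 10 min with Steady-Glo reagent; evaluation: % reporter activation, DMSO baseline versus tunicamycin full activation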
# V-ATPase pH: yeast V-ATPase proton transport regulation by pHLuorin | S. cerevisiae, pHLuorin cytosolic pH fluorescence | response, % at 10 µM | hit rate 0.37% among 350,000 | AID 504577; in the data active = response mostly above about 7.3%, no sharp cut-off; inactive = mostly below about 5.4%; note: actives read high
# XBP1 UPR activ: activators of adaptive arm of unfolded protein response (XBP1); hit rate 0.33% among 330,000; AID 463104; CHO-XBP1 luciferase reporter, IRE1-XBP1 UPR activation, luminescence; percent of tunicamycin response, DMSO as zero; activation, % at 20 µM;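 active = versus positive control, 20 µM dose yields 30% or more activation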;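 note: 100% = tunicamycin at 10 µg/mL and 0% = DMSO only wells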
#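 Material: CHO cell line with stable XBP1 luciferase reporter; buffer or medium: F12 medium containing 10% fetal bovine serum; compound: single point, 20 µM final compound, 1% DMSO; incubation: 6 h treatment, 37 °C; measured by: glow luminescence from Steady-Glo reagent; evaluation: activation, % of tunicamycin; control set: tunicamycin high, DMSO low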
# CHOP inhibitor: CHOP inhibition in unfolded protein response; hit rate 3.8% among 220,000; AID 2732; inhibition, % at 10 µM; CHO-K1 CHOP-promoter luciferase, tunicamycin-induced, 15-18 h;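 active = compounds that reduced the stress-induced luciferase reporter signal by more than about 70% of percent inhibition, limit read from the data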;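 note: 0% = tunicamycin plus vehicle and 100% = wells without tunicamycin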
# VATPase regulator: yeast V-ATPase proton transport regulation; shares compounds with V-ATPase pH; S. cerevisiae pHLuorin cytosolic pH; response, % at 10 µM; hit rate 2% among 980; in the data active = response above about 24%;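 note: plate controls were vehicle wells for no effect and positive control wells for full effect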
# An asterisk follows results filed as active; / = not tested or not shown. Only a selection was taken, and hits are over-represented in it overall.
SMILES,TbMetRS inhib,CHOP UPR activ,V-ATPase pH,XBP1 UPR activ,CHOP inhibitor,VATPase regulator
O=C(Oc1ccccc1Cl)c1ccccc1,-0.2,/,12.7*,/,/,4.1
CON(c1nc(Cl)nc(N(C)C)n1)S(=O)(=O)c1ccc(C)cc1,-0.7,-2.1,2.4,-4.5,/,/
CC(C)(C)n1cnc(C(N)=O)c1N,-0.4,-2.1,9.5*,1.2,17.1,1.9
COc1cc2c(=O)c(-c3ccc(O)cc3)coc2cc1OC1OC(CO)C(O)C(O)C1O (stereo not drawn),-0.1,1.5,9.6*,2.9,12.0,4.5
CC(C)(C)NC(=O)NC(=O)COC(=O)c1ccc(OC(F)F)cc1,-0.2,0.8,1.1,-0.1,10.6,/
Cc1ccc(NC(=O)CS(=O)Cc2nc(-c3ccc(C)cc3)oc2C)cc1 (stereo not drawn),0.3,-0.4,10.6*,1.4,47.1,3.4
Cc1cc(C)nc(NC(=O)c2ccc(Cl)cc2Cl)n1,0.1,0.4,-0.7,1.9,-5.1,/
O=C(Cn1cc(SCc2cccc(Cl)c2)c2ccccc21)N1CCOCC1,-0.9,3.9,-0.1,3.1,27.1,/
COCCNC(=O)C(c1ccccc1)N(Cc1cccs1)C(=O)Cn1nnc2ccccc21 (stereo not drawn),-1.1,1.5,23.7*,-0.9,18.1,-6.4
O=[N+]([O-])c1ccc2c(c1)-c1ccccc1C2=NO,-0.3,/,20.3*,/,/,119.1*
CN(c1ccc(-c2csc(NC(=O)CCCc3nc4ccccc4c(=O)[nH]3)n2)cc1)S(C)(=O)=O,-0.3,/,-0.5,/,/,/
O=C(CCNC(=O)c1ccc(Br)cc1)NCCCN1CCCC1=O,0.0,0.1,1.1,-0.4,/,/
CN(CC(=O)Nc1ccccc1C(F)(F)F)C(=O)c1cccc(-n2cccc2)c1,-0.4,1.6,-1.1,-2.5,/,/
COCCCn1c(C(=O)NCCN2CCOCC2)cc2c(=O)n3cccc(C)c3nc21,-0.3,1.2,8.2*,-0.5,/,7.0
NC(=O)c1nsc(C(=O)N(CC(=O)NC2CCCC2)Cc2ccc3c(c2)OCO3)c1N,0.1,0.8,-1.5,-4.5,5.6,/
COC(=O)CSc1nnc2n1C(C)(C)Cc1ccccc1-2,-1.3,-1.1,1.4,1.3,19.4,/
Cn1nc(-c2ccc(Cl)cc2)cc1NC(=O)Nc1ccccc1,0.0,4.2,0.1,1.4,-0.8,/
COc1ccc(/C=N/NC(=O)c2cccc(O)c2)cc1Cn1nc(C)c([N+](=O)[O-])c1C,0.0,2.4,0.2,7.5,39.5,/
CC(C)(C)c1cc(NC(=O)C2(C)CCN2C(=O)C2(c3ccccc3)CC2)no1 (stereo not drawn),-0.4,/,/,/,/,/
O=C(CSc1n[nH]c(-c2ccco2)n1)Nc1ccccc1Cl,-0.4,1.9,12.0*,-3.0,/,-2.5
CN(C)CCCN(C(=O)c1ccc2c(c1)CCCC2)c1nc2ccc(F)cc2s1,1.1,3.4,19.1*,1.5,36.4,0.4
CCN1CCN(C(=O)c2cc(COc3ccc(F)c(F)c3)on2)[C@@H](C)C1=O,0.2,/,-0.1,/,/,/
COc1ccc(C)cc1NC(=O)C(OC(=O)CNC(=O)c1cccc(F)c1)c1ccccc1 (stereo not drawn),-1.2,0.2,10.2*,5.4,-6.7,-0.1
CCOC(=O)c1c(C)[nH]c(C(=O)N2CCN(c3ccc(OC)cc3)CC2)c1C,0.2,0.6,1.4,-1.6,34.1,/
CCOC(=O)c1c(-c2ccc(C)o2)csc1NC(=O)CSc1nnc(C)s1,-0.2,-0.5,9.2*,1.7,27.2,-1.4
SMILES,TbMetRS inhib,CHOP UPR activ,V-ATPase pH,XBP1 UPR activ,CHOP inhibitor,VATPase regulator
S=C(NCC1CCCO1)N1CCc2ccccc2C1 (stereo not drawn),-0.7,0.9,3.4,1.6,/,/
O=C(COC(=O)CSc1ccc2ccccc2c1)Nc1ccccc1OC(F)F,-0.9,4.0,10.9*,-3.3,40.1,-0.9
CCOC(=O)C1CCCN(c2c(NCCCN3CCCC(C)C3)c(=O)c2=O)C1 (stereo not drawn),-0.8,0.8,12.6*,-0.2,5.4,-0.6
CC(=O)n1cc(CO)c2ccccc21,1.2,-1.3,-1.3,-3.1,/,/
CCOc1ncccc1C(=O)Nc1nc(C(C)(C)C)cs1,0.1,2.4,9.4*,8.8,67.5,-0.2
C=CCNc1nc(NCCOc2ccccc2Cl)c2sc(-c3ccccc3)cc2n1,0.3,/,/,/,/,/
COC(=O)CN1C(=S)N(Cc2ccccc2)C(=O)C1CC(=O)Nc1ccc(OC)cc1 (stereo not drawn),0.5,-2.2,3.2,-4.3,50.6,/
COC(=O)CN1C(=O)CSc2ccc(S(=O)(=O)N3CCC(C)CC3)cc21,0.0,/,/,/,/,/
CCN(CC)CCNc1ncnc2c1[nH]c1ccc(OC)cc12,/,-0.4,/,-1.7,2.0,/
C=CCNCCOc1c(C)cc(C)cc1Cl,-0.7,-0.9,7.7*,-0.8,11.6,2.7
NNC(=O)c1ccc(COCC(F)(F)F)cc1,0.0,0.8,9.1*,-4.1,-2.4,4.8
COc1ccc(-c2nc3ccccc3c(=O)n2N)cc1,-1.1,-1.3,1.4,-0.8,-12.3,/
CCOC(=O)C(C)Oc1cccc2c(=O)n(CC(=O)Nc3ccc(OC)cc3)ccc12 (stereo not drawn),0.3,/,/,/,/,/
COc1ccccc1N1CCN(C(=O)[C@@H]2CCCN2C2=NS(=O)(=O)c3ccccc32)CC1,-0.2,/,-1.6,/,/,/
CCN1C(=O)C(CC(=O)Nc2ccc(F)cc2)N(Cc2ccc3c(c2)OCO3)C1=S (stereo not drawn),-0.8,0.2,6.5,-1.9,18.7,/
Cc1ccc(CCC2C3=C(CCCC3=O)OC3=C2C(=O)CCC3)cc1,0.2,0.6,-1.4,-0.4,20.5,/
CN(C)CCC(=O)c1ccc(F)cc1,-0.1,0.1,1.0,-1.5,-8.8,10.9
Cc1ccc(C(=O)c2oc3ccccc3c2NC(=O)c2cc(-c3ccccc3O)n[nH]2)cc1,-0.1,3.0,0.1,18.8,60.7,/
COCCNC(=O)C(c1ccc(C)o1)N(Cc1ccc(F)cc1)C(=O)Cn1nnc2ccccc21 (stereo not drawn),1.5,-2.7,24.3*,-0.7,4.5,-1.8
CCNC(=O)/C(C#N)=C/c1c(N2CCN(c3ccc(OC)cc3)CC2)nc2c(C)cccn2c1=O,-1.0,0.4,14.1*,-1.9,/,1.0
N#CC1=C(N)N2C(=C(C#N)C1c1ccccc1)Sc1ccccc12 (stereo not drawn),/,-0.9,/,-4.0,-25.5,/
Cc1c(C)n2c3c(cccc13)CC2,-0.5,1.5,6.0*,3.0,25.1,0.9
O=C(Nc1cccc(C(F)(F)F)c1)c1cccnc1N1CCN(c2ccccc2)CC1,-2.7,-2.0,12.3*,-2.8,51.0,-2.3
Cc1ccc(N2C(S)=C(C#N)C(=O)NC2c2cccs2)cc1 (stereo not drawn),-0.2,0.5,3.8,-3.6,43.8,/
Cn1c(COc2ccccc2)nnc1SCc1nc2ccccc2[nH]1,0.9,-1.2,-2.6,-3.1,-1.7,/
Cc1c(C(=O)C(=O)N2CCN(Cc3ccc4c(c3)OCO4)CC2)c2ccccc2n1C,0.4,-1.2,2.0,-0.9,/,/
Cc1cc(NC(=O)C(C)SCC(=O)Nc2ccccc2C(C)(C)C)no1 (stereo not drawn),-0.4,0.5,9.9*,-1.4,/,-4.0
Fc1ccc(-n2nnc(-c3ccnc4ccccc34)n2)cc1,-0.3,7.6,-3.0,2.9,19.9,/
